# The full list was thinned out, with hits kept by preference.
# PGC1a acetyl up = raises PGC1a acetylation signal in U2OS cells; activation, % at 15.6 µM; U2OS PGC1a acetylation AlphaScreen, overnight; 0.21% of 350,000 active;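 active = every replicate reaching activation of at least 50%, whatever the mean replicate activation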;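 also: hits raise the AlphaScreen acetylation signal above neutral controls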
#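 System – flag-PGC1a/GCN5 U2OS cells · Quantity – 7000 U2OS cells per well · Signal – AlphaScreen proximity luminescence, anti-acetyl-lysine antibody · Schedule – overnight compound treatment, 37 °C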
# Numbers stand for hits; . = inactive.
SMILES,PGC1a acetyl up
c1ccc(CNc2ncnc3nc[nH]c23)cc1,.
COc1ccccc1Nc1nc(NCCC(C)C)nc(N)c1[N+](=O)[O-],.
CC1CCc2sc(C(=O)Nc3nnc(SCc4ccc(F)cc4)s3)cc2C1 (stereo not given),.
Cc1ccc(/C(N)=N/OC(=O)c2ccco2)cc1,62
CCOC(=O)c1c(NC(=O)c2c(Br)cnn2CC)sc(C)c1C,83
CC(C)(C)c1ccc(NC(=O)N2CCCN(c3ccc([N+](=O)[O-])cn3)CC2)cc1,186.4
CC(C)CC#Cc1ccc2c(c1)O[C@H](CN(C)Cc1ccccc1)[C@H](C)CN([C@@H](C)CO)S2(=O)=O,.
Cc1ccc(NC2=C(Cl)C(=O)c3ccccc3C2=O)cc1,.
C=C1C(=O)C=C[C@]2(C)C[C@@H]3OC(=O)[C@](C)(O)[C@H]3C[C@@H]12,178
CC1CN(c2oc(-c3cccs3)nc2C#N)CC(C)O1 (stereo not given),.
CN(C)C(=O)C[C@H]1C[C@@H]2c3cc(NC(=O)C4CCOCC4)ccc3O[C@@H]2[C@H](CO)O1,.
CC(=O)c1cccc(-c2ccnc3c2CC(C(=O)NCC2CC2)O3)c1 (stereo not given),58
CCOC(=O)c1nc(S(C)(=O)=O)ncc1Cl,132
COc1ccc(C(=O)Nc2cccc(S(C)(=O)=O)c2)cc1OC,.
COc1cc(C2Nc3cccc4cccc(c34)N2)ccc1OC(C)=O,.
CCSC1=N/C(=C\c2ccccc2)C(=O)N1c1ccc(OC)cc1,.
CCOC(=O)CSc1nc2cc3c(cc2cc1C#N)OCCO3,.
C[C@H](CO)N1C[C@H](C)[C@H](CN(C)C(=O)C2CCCCC2)Oc2cc(-c3ccccc3)ccc2S1(=O)=O,63
O=C(c1cc(C2CC2)on1)N1CCCC(N2CCN(c3cccc(C(F)(F)F)c3)CC2)C1 (stereo not given),.
COC(c1ccccc1)c1nnc(CCC(=O)N(C)C(C2CC2)C2CC2)o1 (stereo not given),.
CN1CCN(c2ccc([N+](=O)[O-])cc2C(=O)Nc2ccccc2)CC1,.
CCOC(=O)c1ccc(-c2c(-c3cc(OC)c(OC)c(OC)c3)noc2C)cc1F,59.3
C=CCSc1nccc(-c2cc(Cl)sc2Cl)n1,50.6
Cc1cccc(S(=O)(=O)N(C)C[C@@H]2OCc3cn(nn3)CCCC(=O)N([C@H](C)CO)C[C@H]2C)c1,.
CCN1C(C#N)=C(C#N)N=C(C)CC1(C)C,.
SMILES,PGC1a acetyl up
CC1CCCCC1NC(=O)C1CCN(S(=O)(=O)N2CCOCC2)CC1 (stereo not given),.
CCOc1ccc(NS(=O)(=O)c2ccc3c(c2)oc(=O)n3C)cc1,.
COc1ccc(CCNC(=O)C2CCN(C(=O)c3ccc(F)cc3)CC2)cc1OC,.
Cc1ccc(NC(=S)c2ccncc2)c(C)c1,164
C=CCOc1ccccc1CNc1ccc2[nH]c(=O)[nH]c2c1,.
O=[N+]([O-])c1ccc(Oc2cccc(F)c2)c2ccncc12,.
CCOC(=O)CCc1c(C)c2ccc(O)cc2oc1=O,74
C#CC(CC)(CC)NC(=O)c1ccc(Br)s1,.
O=C(C[C@H]1C=C[C@H](NC(=O)Nc2ccc(C(F)(F)F)cc2)[C@@H](CO)O1)NCc1ccccn1,.
CN1CCN(/N=C/c2ccc(N(c3ccccc3)c3ccccc3)cc2)CC1,.
CCCNC(=O)c1nnsc1S(=O)c1ccc(Cl)cc1 (stereo not given),147.5
Cc1ccc(C)c(NC(=O)c2nnn(Cc3ccccc3)c2N)c1,.
Cc1c(C(=S)Nc2ccccc2)cnn1-c1ccc([N+](=O)[O-])cc1,71.0
Cc1cc(C)n(C(=O)c2ccc([N+](=O)[O-])cc2N)n1,.
O=Nc1ccc(O)c2ncccc12,245.0
O=c1c2cccnc2n(-c2ccccc2)n1Cc1ccc(Cl)cc1,.
Cn1cccc1C(=O)OCC(=O)Nc1ccc2c(c1)CCC2,82.8
CCOc1ccccc1C(=O)NCCCCCC(=O)O,.
COc1cc(CC(=O)OC2CCOC2=O)cc(OC)c1OC (stereo not given),57
CCOC(=O)c1ccc(N2C(=O)C=CC2=O)cc1,.
CCC(C)(C)n1nnnc1C(c1cccnc1)N1CCCC(C)C1 (stereo not given),.
CCOC(=O)C(NC(=O)c1ccccc1OCC)(Nc1ncccn1)C(F)(F)F (stereo not given),70

# Screening results from PubChem.
